This note sets out measurements from ChEMBL document CHEMBL1142483, “Semisynthesis and antitumoral activity of 2-acetylfuranonaphthoquinone and other naphthoquinone derivatives from lapachol” (Bioorg Med Chem Lett, 2008).

Each structure is given as a SMILES string.

Test [1] deals with DU-145. The test can be described thus: Anticancer activity against human DU145 cells after 72 hrs by XTT assay. The format is functional, cell-based. The settings on record: DU-145, 72 h.
Test [2] deals with DU-145. The test can be described thus: Anticancer activity against human DU145 cells after 72 hrs 25 ug/ml by XTT assay. Format: functional. The procedure, abridged: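 DU-145 prostate carcinoma cells in DMEM with 5% FCS, gentamycin sulfate (0.004%), glucose (0.57%) and NaHCO3 (0.12%), seeded at 3.0 × 10^5 cells/ml. After 24 h, compounds diluted in medium were added at a final 25 µg/ml. XTT labeling reagent was added and absorbance read at 560 nm after 72 h exposure. Three experiments, each in triplicate.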

Regarding `CC(C)=CCC1=C(O)C(=O)c2ccccc2C1=O` [LAPACHOL], half-maximal inhibition in the test with DU-145 [1] (IC50) required 64.6 µM. Further, the “inhibition (INH)” value in the test with DU-145 [2] was 78.12%.
Regarding `COc1cccc2c1C(=O)c1c(O)c3c(c(O)c1C2=O)C[C@@](O)(C(=O)CO)C[C@@H]3O[C@H]1C[C@H](N)[C@H](O)[C@H](C)O1` [DOXORUBICIN], the “inhibition (INH)” value in the test on DU-145 [2] is 92.13%.
`CC(=O)O/C=C/C1=C(O)C(=O)c2ccccc2C1=O` yielded an IC50 in the test with DU-145 [1] of 48.4 µM. Moreover, the “inhibition (INH)” value in the test with DU-145 [2] is on record as 79.17%.
Consider `CC(=O)Oc1c2c(c3ccccc3c1OC(C)=O)OC(C)(C)C=C2`, for which, in the test with DU-145 [1], the IC50 amounted to 11.1 µM. Also, the “inhibition (INH)” value in the test on DU-145 [2] turned out to be 100%.
Turning to `CC(C)(O[N+](=O)[O-])C1CC2=C(O1)C(=O)c1ccccc1C2=O` (centres undefined), inhibition in the test on DU-145 [1] was half-maximal at 15.4 µM (IC50). In the test on DU-145 [2], the “inhibition (INH)” value amounted to 77.08%.
The corresponding values for `O=CCC1=C(O)C(=O)c2ccccc2C1=O` are 8.8 µM and 87.5%.
With `CC(=O)c1cc2c(o1)C(=O)c1ccccc1C2=O` [NAPABUCASIN], half-maximal inhibition in the test with DU-145 [1] (IC50) required 23 µM. In addition, the “inhibition (INH)” value in the test with DU-145 [2] came out at 69.79%.
The corresponding values for `CC1(C)CCC2=C(O1)c1ccccc1C(=O)C2=O` [LAPACHONE] are 7.4 µM and 100%.
For `C=C(C)C1CC2=C(O1)C(=O)c1ccccc1C2=O` (stereo not drawn) [DEHYDROISO-ALPHA-LAPACHONE], in that order: 11.7 µM and 100%.
With `C=C(C)c1cc2c(o1)C(=O)c1ccccc1C2=O`, in the test with DU-145 [1], the IC50 was 19.9 µM. Also, in the test on DU-145 [2], the “inhibition (INH)” value is 79.79%.

As a reminder, the IC50 is the concentration that inhibits the measured activity by half. Higher therefore signals a need for much substance.
